Source: ChEMBL document CHEMBL1124475, “The thieno[3,2-c]pyridine and furo[3,2-c]pyridine rings: new pharmacophores with potential antipsychotic activity” (J Med Chem, 1989)
Active and inactive are the calls of the source. The calls are words filed in the database; no cut-off is given here.

Legend:
[1] = biological target: T1, Adrenergic receptor alpha-1 (Rattus norvegicus, UniProt P15823+P23944+P43140); test: Ability to bind at Alpha-1 adrenergic receptor by displacing [3H]WB-4101; type: protein assay
T1 sequence (P15823 whole entry): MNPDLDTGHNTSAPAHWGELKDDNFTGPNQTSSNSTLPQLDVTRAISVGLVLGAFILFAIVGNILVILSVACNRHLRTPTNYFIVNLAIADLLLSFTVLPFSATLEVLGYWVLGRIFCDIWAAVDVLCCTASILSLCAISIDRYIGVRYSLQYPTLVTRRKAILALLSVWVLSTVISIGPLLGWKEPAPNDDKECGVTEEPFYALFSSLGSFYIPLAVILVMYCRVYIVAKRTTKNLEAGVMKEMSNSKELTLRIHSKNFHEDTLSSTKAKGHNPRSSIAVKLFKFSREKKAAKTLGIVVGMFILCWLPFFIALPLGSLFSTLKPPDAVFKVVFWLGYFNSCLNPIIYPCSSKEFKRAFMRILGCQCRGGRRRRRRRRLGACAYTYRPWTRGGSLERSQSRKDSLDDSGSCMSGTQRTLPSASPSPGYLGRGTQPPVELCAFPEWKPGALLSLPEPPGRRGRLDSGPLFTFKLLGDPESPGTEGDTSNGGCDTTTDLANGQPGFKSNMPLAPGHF
T1 sequence (P23944 whole entry): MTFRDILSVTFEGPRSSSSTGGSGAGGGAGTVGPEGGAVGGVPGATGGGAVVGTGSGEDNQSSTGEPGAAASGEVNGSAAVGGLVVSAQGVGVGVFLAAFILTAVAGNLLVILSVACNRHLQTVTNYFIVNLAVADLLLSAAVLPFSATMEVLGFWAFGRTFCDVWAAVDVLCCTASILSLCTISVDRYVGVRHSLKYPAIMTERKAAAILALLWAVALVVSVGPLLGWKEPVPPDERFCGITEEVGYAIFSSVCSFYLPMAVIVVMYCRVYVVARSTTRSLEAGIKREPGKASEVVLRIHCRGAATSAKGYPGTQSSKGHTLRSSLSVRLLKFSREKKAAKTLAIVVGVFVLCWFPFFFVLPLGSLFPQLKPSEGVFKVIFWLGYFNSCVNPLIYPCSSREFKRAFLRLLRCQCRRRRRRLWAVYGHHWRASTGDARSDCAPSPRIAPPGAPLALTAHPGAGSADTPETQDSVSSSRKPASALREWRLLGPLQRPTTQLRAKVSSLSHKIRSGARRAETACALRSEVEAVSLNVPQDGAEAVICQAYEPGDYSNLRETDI
T1 sequence (P43140 whole entry): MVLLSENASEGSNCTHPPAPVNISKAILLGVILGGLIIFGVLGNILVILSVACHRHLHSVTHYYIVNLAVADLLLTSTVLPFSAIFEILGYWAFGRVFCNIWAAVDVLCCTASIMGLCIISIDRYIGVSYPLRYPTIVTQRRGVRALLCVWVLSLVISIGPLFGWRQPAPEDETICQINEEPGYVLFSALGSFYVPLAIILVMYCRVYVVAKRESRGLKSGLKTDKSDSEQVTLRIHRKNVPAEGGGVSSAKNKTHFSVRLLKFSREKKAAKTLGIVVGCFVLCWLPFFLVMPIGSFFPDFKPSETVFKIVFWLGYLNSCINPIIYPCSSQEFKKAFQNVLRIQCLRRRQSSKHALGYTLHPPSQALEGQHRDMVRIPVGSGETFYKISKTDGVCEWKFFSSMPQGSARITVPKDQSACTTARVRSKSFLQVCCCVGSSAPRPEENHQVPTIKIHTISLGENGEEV

[2] = test system: Rattus norvegicus; test: Conditioned avoidance response (CAR) when administered perorally; type: functional; details: po
[3] = biological target: T2, D(2) dopamine receptor (Rattus norvegicus, UniProt P61169); test: Ability to bind at dopamine receptor D2 of rat corpus striatum by displacing [3H]spiperone
[4] = biological target: Serotonin 1 (5-HT1) receptor (Rattus norvegicus, UniProt P28564+P30940+P19327+P28565); test: Ability to bind at 5-hydroxytryptamine 1 receptor of rat hippocampus by displacing [3H]5-HT; type: tissue-based
Outline: (§1)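 Rat receptor radioligand displacement, five test-ligand concentrations used to calculate IC50, each assay in duplicate. Some compounds determined four times (in duplicate), with mean IC50 reported.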

[5] = test system: Rattus norvegicus; test: Blockade of Sidman-avoidance activity in rats when administered perorally; type: functional
Outline: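 Rats trained in once-daily Sidman sessions until stable; non-learners after 3 days replaced. Twelve rats dosed 30 min before session. Each rat compared with mean of its previous three drug-free days by paired t test. Testing continued to minimally effective dose; maximum usually 100 mg/kg. MED is mean over 12 animals.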

[6] = biological target: T3, Serotonin 2 (5-HT2) receptor (Rattus norvegicus, UniProt P30994+P08909+P14842); test: Ability to bind at 5-hydroxytryptamine 2 receptor of rat cortex by displacing [3H]spiperone
[7] = test system: Rattus norvegicus; test: Blockade of apomorphine-induced stereotypy in rats when administered perorally; type: functional; details: po
[8] = biological target: T1, Adrenergic receptor alpha-1; test: Ability to bind at alpha-1 adrenergic receptor by displacing [3H]WB-4101; type: protein assay; outline: as §1
[9] = biological target: T3, Serotonin 2 (5-HT2) receptor; test: Ability to bind at serotonin 5-hydroxytryptamine 2 receptors of rat cortex by displacing [3H]spiperone
[10] = biological target: T2, D(2) dopamine receptor; test: Ability to bind at Dopamine receptor D2 of rat corpus striatum by displacing [3H]spiperone; outline: as §1
[11] = biological target: T4, 5-hydroxytryptamine receptor 1A (Rattus norvegicus, UniProt P19327); test: Ability to bind at serotonin 5-hydroxytryptamine 1A receptors of rat hippocampus by displacing [3H]8-OH-DPAT; type: tissue-based; outline: as §1
T4 sequence (P19327 whole entry): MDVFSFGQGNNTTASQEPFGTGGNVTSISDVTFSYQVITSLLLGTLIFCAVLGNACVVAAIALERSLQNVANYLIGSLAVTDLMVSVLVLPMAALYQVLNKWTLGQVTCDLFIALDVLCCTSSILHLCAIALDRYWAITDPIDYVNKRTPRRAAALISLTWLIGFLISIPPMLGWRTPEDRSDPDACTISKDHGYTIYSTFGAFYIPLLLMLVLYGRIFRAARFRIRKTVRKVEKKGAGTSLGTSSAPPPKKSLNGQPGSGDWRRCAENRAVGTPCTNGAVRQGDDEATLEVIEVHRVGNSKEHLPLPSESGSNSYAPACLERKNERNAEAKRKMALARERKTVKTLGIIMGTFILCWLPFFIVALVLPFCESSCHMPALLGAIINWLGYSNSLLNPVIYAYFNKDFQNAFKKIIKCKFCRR

[12] = biological target: T4, 5-hydroxytryptamine receptor 1A; test: Ability to bind at 5-hydroxytryptamine 1A receptor of rat hippocampus by displacing [3H]8-OH-DPAT; type: tissue-based; outline: as §1
[13] = test system: Mus musculus; test: Blockade of apomorphine-induced climbing in mice when administered perorally; IA Inactive; type: functional, organism-based
Outline: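 Male mice habituated 30 min in individual cages, then dosed orally (distilled H2O or 0.5% Methocel suspension, 10 mL/kg) or vehicle. Apomorphine 1.5 mg/kg sc given 30 min later. Climbing scored at 10, 20, 30 min post-apomorphine. At least five animals per dose, maximum 100 mg/kg.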

[14] = test system: Rattus norvegicus; test: Induction of catalepsy in rats when administered perorally and maximum dose examined was 4 times the ED50 value established in CAR; Inactive; type: functional, organism-based

T2 sequence (P61169 whole entry): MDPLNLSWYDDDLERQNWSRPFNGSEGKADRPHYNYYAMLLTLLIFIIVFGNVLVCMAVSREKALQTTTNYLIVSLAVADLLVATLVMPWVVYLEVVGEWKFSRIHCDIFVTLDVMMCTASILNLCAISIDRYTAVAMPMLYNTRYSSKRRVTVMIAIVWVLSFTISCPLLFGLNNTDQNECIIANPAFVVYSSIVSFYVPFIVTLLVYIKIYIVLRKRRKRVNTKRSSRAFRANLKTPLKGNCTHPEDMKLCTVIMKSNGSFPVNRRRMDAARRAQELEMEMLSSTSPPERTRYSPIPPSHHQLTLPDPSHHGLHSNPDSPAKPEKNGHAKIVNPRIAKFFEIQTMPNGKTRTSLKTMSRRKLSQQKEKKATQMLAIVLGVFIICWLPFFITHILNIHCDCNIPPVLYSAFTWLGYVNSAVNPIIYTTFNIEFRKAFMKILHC

Row | SMILES | IC50 [3] [nM] | IC50 [4] [nM] | IC50 [9] [nM] | IC50 [10] [nM] | IC50 [11] [nM] | ED50 [2] [mg/kg] | further results
1 | Cl.O=C1SC2(CCCC2)C(=O)N1CCCCN1CCN(c2nccc3sccc23)CC1 | 88.3 | 8.1 | – | – | – | 11.6 | IC50 [1]: 30.5 nM; MED50 [5]: 5 mg/kg; IC50 [6]: 3.9 nM; ED50 [7]: 35.2 mg/kg
2 | CC1(C)CC(=O)N(CCCCN2CCN(c3nccc4sc(Br)cc34)CC2)C(=O)C1.Cl | – | 3.7 | 70.9 | 228 | – | 65.3 | IC50 [8]: 27.2 nM
3 | Cl.Cn1ccc2c(N3CCN(CCCCN4C(=O)CC(C)(C)CC4=O)CC3)nccc21 | – | – | – | > 1000 | – | 67.2 | –
4 | Cl.Cn1ccc2c(N3CCN(CCCCN4C(=O)SC5(CCCC5)C4=O)CC3)nccc21 | 517 | – | – | – | – | 59.5 | IC50 [12]: 246 nM
5 | Cl.Cn1ccc2c(N3CCN(CCCCN4C(=O)COCC4=O)CC3)nccc21 | – | – | – | > 1000 | – | > 100 | –
6 | CC1CC(=O)N(CCCCN2CCN(c3nccc4sccc34)CC2)C(=O)C1.Cl | – | 8.8 | 4.2 | 663 | 1.3 | 2.9 | MED50 [13]: inactive; ED50 [14]: inactive; ED50 [7]: 39.5 mg/kg
7 | Cc1cc2c(N3CCN(CCCCN4C(=O)SC5(CCCC5)C4=O)CC3)nccc2s1.Cl | 279 | 3.6 | – | – | – | 35.4 | IC50 [6]: 43.4 nM
8 | Cl.O=C1c2ccccc2S(=O)(=O)N1CCCCN1CCN(c2nccc3sccc23)CC1 | – | 2.3 | 5.7 | 320 | 0.68 | > 62.5 | IC50 [8]: 1.2 nM
9 | Cl.O=C1CCCC(=O)N1CCCCN1CCN(c2nccc3sccc23)CC1 | – | – | 19.1 | – | 2.5 | 5.4 | MED50 [13]: inactive; ED50 [14]: inactive; MED ([5]; po): 20 mg/kg; ED50 [7]: 55.6 mg/kg
10 | Cl.O=C1SC2(CCCC2)C(=O)N1CCCCN1CCN(c2nccc3sc(Br)cc23)CC1 | 440 | 25.3 | – | – | – | > 100 | IC50 [6]: 116 nM
11 | O=C1CSCC(=O)N1CCCCN1CCN(c2nccc3sccc23)CC1 | – | – | 6.7 | 608 | 1.15 | 31.9 | IC50 [8]: 1.1 nM
12 | Cl.O=C1SC2(CCCC2)C(=O)N1CCCCN1CCN(c2nccc3occc23)CC1 | 331 | – | – | – | – | 9.2 | IC50 [1]: 23.5 nM

More lines, main results first:

Row | IC50 [3] [nM] | IC50 [4] [nM] | IC50 [9] [nM] | IC50 [10] [nM] | IC50 [11] [nM] | SMILES | ED50 [2] [mg/kg] | further results
13 | – | – | 55.2 | 339 | 12.4 | Cl.OC(CCCN1CCN(c2nccc3occc23)CC1)c1ccc(F)cc1 (configuration not stated) | 3.1 | IC50 [8]: 23.8 nM
14 | – | – | – | 708 | 4.9 | Cc1cc2c(N3CCN(CCCCN4C(=O)CC(C)(C)CC4=O)CC3)nccc2o1.Cl | 13.8 | –
15 | – | 5.3 | 2.8 | 306 | 2.7 | Cl.O=C1c2ccccc2C(=O)N1CCCCN1CCN(c2nccc3sccc23)CC1 | 38.9 | IC50 [8]: 0.69 nM
16 | 751 | – | – | – | – | Cc1cc2c(N3CCN(CCCCN4C(=O)SC5(CCCC5)C4=O)CC3)nccc2o1.Cl | 28.4 | IC50 [1]: 27.5 nM; IC50 [12]: 2.2 nM
17 | 626 | – | – | – | – | CC1(C)CC(=O)N(CCCCN2CCN(c3nccc4occc34)CC2)C(=O)C1.Cl | 4.2 | IC50 [1]: 47 nM; IC50 [12]: 8.64 nM
18 | – | – | – | – | 6.2 | Cc1cc2c(N3CCN(CCCC(O)c4ccc(F)cc4)CC3)nccc2o1.Cl (configuration not stated) | 23.2 | –
19 | – | – | – | > 1000 | – | Cl.O=C1CSCC(=O)N1CCCCN1CCN(c2nccc3occc23)CC1 | 35.8 | –
